Active and inactive are the calls of the source. The calls are words filed in the database; no cut-off is given here.

The results in this text go back to ChEMBL document CHEMBL1795243, “New microtubule polymerization inhibitors comprising a nitrooxymethylphenyl group” (Bioorg Med Chem, 2011).

The test system of series [1] is HCT-116. Description: Antiproliferative activity against human HCT116 cells after 72 hrs by cell counting kit analysis. In kind it is functional, cell-based. The conditions noted are these: HCT-116, 72 h. The essentials:
(§1)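 Cells grown with compound for 72 h, then growth quantified by WST-1 Cell Counting Kit. Final concentrations 1, 10, 25, 50, 100 and 200 μM. All media had 10% FBS, 37 °C, 5% CO2. Read-out IC50.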

Series [2] relates to SW-620. Nature of the series: Antiproliferative activity against human SW620 cells after 72 hrs by cell counting kit analysis. Format: functional, cell-based. The conditions noted are these: SW-620, 72 h. The essentials: as §1
The subject of series [3] is SW480. Nature of the series: Antiproliferative activity against human SW480 cells after 72 hrs by cell counting kit analysis. In kind it is functional, cell-based. The conditions noted are these: SW480, 72 h. In short, it runs like this: as §1
For series [4], the system named is SK-BR-3. Description: Antiproliferative activity against human SK-BR-3 cells after 72 hrs by cell counting kit analysis. Format: functional, cell-based. The conditions noted are these: SK-BR-3, 72 h. In short, it runs like this: as §1
The test system of series [5] is MCF7. Nature of the series: Antiproliferative activity against human MCF7 cells after 72 hrs by cell counting kit analysis. In kind it is functional, cell-based. The conditions noted are these: MCF7, 72 h. In short, it runs like this:
as §1

Series [6] has as its system MDA-MB-231. Description: Antiproliferative activity against human MDA-MB-231 cells after 72 hrs by cell counting kit analysis. Format: functional, cell-based. The conditions noted are these: MDA-MB-231, 72 h. The essentials: as §1
Series [7] has as its system HCT-116. Nature of the series: Cell cycle arrest in human HCT116 cells assessed as accumulation at sub-G1 phase at 20 uM after 24 hrs by FACS analysis (reference value: 6.2 %). In kind it is functional.
In series [8] the test system is HCT-116. Nature of the series: Cell cycle arrest in human HCT116 cells assessed as accumulation at G0/G1 phase at 20 uM after 24 hrs by FACS analysis (reference value: 76.5 %). Format: functional.
The subject of series [9] is HCT-116. Nature of the series: Cell cycle arrest in human HCT116 cells assessed as accumulation at G2/M phase at 20 uM after 24 hrs by FACS analysis (reference value: 10.9 %). Format: functional.
Series [10] concerns HCT-116. Nature of the series: Cell cycle arrest in human HCT116 cells assessed as accumulation at S phase at 20 uM after 24 hrs by FACS analysis (reference value: 8.5 %). In kind it is functional.
Series [11] can be described thus: Antiproliferative activity against human CCD-1059SK cells at 200 uM after 72 hrs by cell counting kit analysis. In kind it is cell-based. In short, it runs like this: as §1
In series [12] the test system is HCT-116. Description: Cell cycle arrest in human HCT116 cells assessed as increase of phosphorylated histone H3 at Ser10 level at 20 to 40 uM after 24 hrs by Western blotting. Format: functional, cell-based. The essentials:
(§2)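 HCT116 (1.0×10^6/dish) serum-starved 24 h, then treated 24 h in serum-free medium (0.4% DMSO control). Lysed 1 h at 0 °C in modified lysis buffer (pH 8.0, 1% NP-40). 7.5 µg protein run on SDS-PAGE and PVDF blot, probed for phospho-histone H3 Ser10 and total H3, ECL detection. Five independent experiments.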

The test system of series [13] is HCT-116. Description: Cell cycle arrest in human HCT116 cells assessed as increase of phosphorylated histone H3 at Ser10 level at 20 uM after 24 hrs using propidium iodide staining by flow cytometry (reference value: 1.4 %). Format: functional.
Series [14] concerns HCT-116. Description: Induction of apoptosis in human HCT116 cells at 20 uM after 48 hrs using FITC-TUNEL staining by flow cytometry (reference value: 7.3 %). Format: functional. The essentials:
(§3)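 HCT116 at 1.0×10^6 per 60 mm dish, treated 24 or 48 h (0.4% DMSO control). Floating plus adherent cells assayed with DeadEnd Fluorometric TUNEL System, and FITC-TUNEL-positive percentage read by flow cytometry. Five independent experiments.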

Series [15] deals with HCT-116. Description: Induction of apoptosis in human HCT116 cells at 20 uM after 24 hrs using FITC-TUNEL staining by flow cytometry. Format: functional. In short, it runs like this: as §3
Series [16] addresses T1, Tubulin (Homo sapiens) (UniProt P68371+Q9H4B7+P0DPH7+P68366+Q13509+Q71U36+P04350+Q3ZCM7+P07437+P68363+Q9BQE3+Q6PEY2+Q13885+Q9BVA1+Q9BUF5). Description: Inhibition of alpha-tubulin polymerization in human HT1080 cells assessed as disruption of microtubule structures at 10 uM after 4 hrs using Hoechst staining by fluorescence microscopic analysis. In kind it is cell-based. The conditions noted are these: HT-1080.

In series [17] the target is Tubulin (Sus scrofa) (UniProt P02554+P02550). Nature of the series: Inhibition of purified porcine brain tubulin polymerization at 20 uM after 100 mins by fluorescence assay. The essentials:
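Porcine brain tubulin 2.0 mg/mL in General Tubulin Buffer with Tubulin Glycerol Buffer, GTP and DAPI. Added to compound prewarmed at 37 °C (final 2.0% DMSO, which is also the vehicle control). DAPI fluorescence (ex 340, em 460 nm) read kinetically over 100 min. Four independent experiments.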

The test system of series [18] is HCT-116. Nature of the series: Cell cycle arrest in human HCT116 cells assessed as accumulation at sub-G1 phase at 150 nM after 24 hrs by FACS analysis (reference value: 6.2 %). Format: functional.
Series [19] relates to HCT-116. Nature of the series: Cell cycle arrest in human HCT116 cells assessed as accumulation at G0/G1 phase at 150 nM after 24 hrs by FACS analysis (reference value: 76.5 %). Format: functional.
The subject of series [20] is HCT-116. Description: Cell cycle arrest in human HCT116 cells assessed as accumulation at G2/M phase at 150 nM after 24 hrs by FACS analysis (reference value: 10.9 %). Format: functional.
The subject of series [21] is HCT-116. Nature of the series: Cell cycle arrest in human HCT116 cells assessed as accumulation at S phase at 150 nM after 24 hrs by FACS analysis (reference value: 8.5 %). Format: functional.
The test system of series [22] is HCT-116. Description: Induction of apoptosis in human HCT116 cells at 150 nM after 24 hrs using FITC-TUNEL staining by flow cytometry. Format: functional. In short, it runs like this:
as §3

Series [23] deals with HCT-116. Description: Cell cycle arrest in human HCT116 cells assessed as increase of phosphorylated histone H3 at Ser10 level at 150 nM after 24 hrs by Western blotting. In kind it is functional, cell-based. The essentials: as §2
For series [24], the system named is HCT-116. Description: Cell cycle arrest in human HCT116 cells assessed as increase of phosphorylated histone H3 at Ser10 level at 150 nM after 24 hrs using propidium iodide staining by flow cytometry (reference value: 1.4 %). Format: functional.
The subject of series [25] is HCT-116. Description: Induction of apoptosis in human HCT116 cells at 150 nM after 48 hrs using FITC-TUNEL staining by flow cytometry (reference value: 7.3 %). In kind it is functional. The essentials:
as §3

For series [26], the target named is T1, Tubulin (Homo sapiens). Nature of the series: Inhibition of alpha-tubulin polymerization in human HT1080 cells assessed as disruption of microtubule structures at 100 nM after 4 hrs using Hoechst staining by fluorescence microscopic analysis. In kind it is cell-based. The conditions noted are these: HT-1080.
For series [27], the system named is HCT-116. Nature of the series: Cell cycle arrest in human HCT116 cells assessed as accumulation at sub-G1 phase at 40 uM after 24 hrs by FACS analysis (reference value: 6.2 %). In kind it is functional.
Series [28] relates to HCT-116. Description: Cell cycle arrest in human HCT116 cells assessed as accumulation at G0/G1 phase at 40 uM after 24 hrs by FACS analysis (reference value: 76.5 %). In kind it is functional.
The subject of series [29] is HCT-116. Description: Cell cycle arrest in human HCT116 cells assessed as accumulation at G2/M phase at 40 uM after 24 hrs by FACS analysis (reference value: 10.9 %). Format: functional.
Series [30] relates to HCT-116. Nature of the series: Cell cycle arrest in human HCT116 cells assessed as accumulation at S phase at 40 uM after 24 hrs by FACS analysis (reference value: 8.5 %). In kind it is functional.
The test system of series [31] is HCT-116. Nature of the series: Induction of apoptosis in human HCT116 cells at 40 uM after 24 hrs using FITC-TUNEL staining by flow cytometry. Format: functional. The essentials: as §3
Series [32] deals with HCT-116. Nature of the series: Cell cycle arrest in human HCT116 cells assessed as increase of phosphorylated histone H3 at Ser10 level at 40 uM after 24 hrs using propidium iodide staining by flow cytometry (reference value: 1.4 %). Format: functional.
The test system of series [33] is HCT-116. Nature of the series: Induction of apoptosis in human HCT116 cells at 40 uM after 48 hrs using FITC-TUNEL staining by flow cytometry (reference value: 7.3 %). Format: functional. The essentials:
as §3

Series [34] concerns HCT-116. Nature of the series: Antitumor activity against human HCT116 cells xenografted in nude mouse assessed as inhibition of tumor growth at 80 mg/kg, ip administered at days 0, 2, 4, 7, 9, 11, 14 and 16 measured on day 21 relative to control. In kind it is functional. The conditions noted are these: route intraperitoneal.
Series [35] deals with Mus musculus. Nature of the series: Toxicity in human HCT116 cells xenografted nude mouse assessed change in body weight at 50 to 80 mg/kg, ip administered at days 0, 2, 4, 7, 9, 11, 14 and 16 measured on day 21. In kind it is organism-based, HCT-116. More on the design: dose 50-80 mg/kg, route intraperitoneal. The conditions noted are these: in vivo.

Sequence of Tubulin (Sus scrofa) (P02550 whole entry, looked up): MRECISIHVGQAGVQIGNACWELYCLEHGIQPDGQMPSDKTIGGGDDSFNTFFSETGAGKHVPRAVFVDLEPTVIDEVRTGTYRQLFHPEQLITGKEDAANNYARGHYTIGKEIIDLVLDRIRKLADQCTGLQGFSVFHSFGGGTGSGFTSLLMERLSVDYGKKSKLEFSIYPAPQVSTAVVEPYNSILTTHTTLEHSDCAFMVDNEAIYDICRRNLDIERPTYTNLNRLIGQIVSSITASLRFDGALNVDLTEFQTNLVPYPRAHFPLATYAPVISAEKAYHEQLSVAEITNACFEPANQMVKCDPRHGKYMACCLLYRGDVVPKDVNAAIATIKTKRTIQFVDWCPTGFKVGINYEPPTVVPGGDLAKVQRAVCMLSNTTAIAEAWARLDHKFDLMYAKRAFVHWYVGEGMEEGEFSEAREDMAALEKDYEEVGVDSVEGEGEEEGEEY
Sequence of Tubulin (Sus scrofa) (P02554 whole entry, looked up): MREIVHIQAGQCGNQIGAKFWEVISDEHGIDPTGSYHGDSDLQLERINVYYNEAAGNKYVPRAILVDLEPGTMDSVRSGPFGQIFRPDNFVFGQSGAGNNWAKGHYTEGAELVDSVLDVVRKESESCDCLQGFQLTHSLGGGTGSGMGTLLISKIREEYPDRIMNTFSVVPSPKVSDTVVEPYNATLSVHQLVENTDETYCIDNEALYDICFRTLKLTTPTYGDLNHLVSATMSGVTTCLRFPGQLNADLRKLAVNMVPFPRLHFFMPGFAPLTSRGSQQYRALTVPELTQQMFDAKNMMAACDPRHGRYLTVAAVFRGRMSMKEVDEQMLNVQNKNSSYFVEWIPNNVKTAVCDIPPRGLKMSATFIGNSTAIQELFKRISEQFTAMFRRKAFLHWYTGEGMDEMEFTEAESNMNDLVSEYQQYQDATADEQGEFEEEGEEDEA

In the case of `O=C(Nc1ccccc1OC(=O)c1ccc(CO[N+](=O)[O-])cc1)c1ccc(CO[N+](=O)[O-])cc1`, the 50% inhibitory concentration (IC50) is 700 nM in series [1]; 800 nM in series [2]; 3800 nM in series [3]; 700 nM in [4]; > 100000 nM in series [5]; 1400 nM in series [6]. Moreover, the Activity is recorded as 11% in series [7]; 52.4% in [8]; 29.3% in series [9]; 7.3% in series [10]; “Non-toxic” in series [11]; 26.4% in series [13]. Also, the Activity in series [14] is recorded as 36.4%; in series [15], 4%. Moreover, the outcome in [12] was Active. Also, the inhibition result in series [16] and in series [17] was “Active” in each case.

With `CC[C@]1(O)C[C@H]2CN(CCc3c([nH]c4ccccc34)[C@@](C(=O)OC)(c3cc4c(cc3OC)N(C=O)[C@H]3[C@@](O)(C(=O)OC)[C@H](OC(C)=O)[C@]5(CC)C=CCN6CC[C@]43[C@@H]65)C2)C1` [VINCRISTINE], the Activity in [18] is recorded as 23%; in series [19], 35.9%; in [20] it was 28.6%; in series [21] it was 12.5%; in [22], 4%; in [24], 25.3%. The Activity in [25] is 31.6%. For the same compound, in series [23], the result was Active. In [26], the inhibition result is “Active”.

`CC(=O)Oc1ccccc1C(=O)Oc1ccc(CO[N+](=O)[O-])cc1`: the IC50 in series [1] was 68000 nM; in series [2], 15100 nM; in series [3], 19100 nM; in series [4], 30500 nM; in series [5] it was > 100000 nM; in [6], 14400 nM. Moreover, the Activity in [27] amounted to 15.3%; in series [28], 53.7%; in series [29], 12%; in series [30], 18.8%; in series [31], 4%; in series [32], 1.7%. Besides, in series [33], the Activity is on record as 3.6%. Also, the result in [12] was inactive.

For the compound `O=C(Nc1ccccc1)c1ccc(CO[N+](=O)[O-])cc1`, the IC50 is 600 nM in series [1]; 800 nM in series [2]; 800 nM in series [3]; 700 nM in series [4]; > 100000 nM in series [5]; 800 nM in series [6]. For the same compound, the Activity is given as 10.4% in [7]; 30.4% in series [8]; 51.8% in [9]; 7.4% in series [10]; “Non-toxic” in series [11]; 46.2% in [13]. For the same compound, the Activity in series [14] was 24.2%; in series [15] it was 4%; in [35], “Non-toxic”. Further, the result in [12] was Active. Besides, the inhibition entry in series [16] and in series [17] was “Active” each time. The T/C in series [34] worked out at 55%.
